Data set [1] in a line: Cytotoxicity against human NCI-H322M cells assessed as cell growth at 10 uM after 48 hrs by SRB assay relative to control. The class given is functional. The conditions noted are these: read-out: Activity. On the technique in general: Sulforhodamine B stains cellular protein and so reports cell mass.
A short description of data set [2]: Cytotoxicity against human NCI-H226 cells assessed as cell growth at 10 uM after 48 hrs by SRB assay relative to control. The class given is functional. The conditions noted are these: NCI-H226, 48 h, read-out: Activity.
Data set [3] can be described thus: Cytotoxicity against human NCI-H522 cells assessed as cell growth at 10 uM after 48 hrs by SRB assay relative to control. The class given is functional. The conditions noted are these: NCI-H522, 48 h, read-out: Activity.
Data set [4] can be described thus: Cytotoxicity against human A549 cells assessed as decrease in cell viability after 72 hrs by MTT assay. Format: functional, cell-based. To be noted: A549, 72 h. An outline of the steps:
(§1)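 Cells kept in RPMI 1640 with 10% FBS at 37 °C, 5% CO2, passaged every 2-3 days; seeded at 5,000-7,000 cells/well and left 24 h. Compounds dissolved in 1% DMSO, diluted in fresh medium to 1, 4, 16 and 32 µM, added in sextuplicate; 72 h exposure. MTT added for 3-4 h, medium removed, DMSO added for 15 min at 37 °C, OD read at 540 nm.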
On the technique in general: Tetrazolium assays rely on reduction of a dye to a coloured formazan, in cell work by metabolically active cells.

Data set [5] in a line: Cytotoxicity against human NCI-H460 cells assessed as decrease in cell viability after 72 hrs by MTT assay. Format: functional, cell-based. To be noted: NCI-H460, 72 h. An outline of the steps: as §1
Data set [6] is described as follows: Cytotoxicity against human NCI-H460 cells assessed as cell growth at 10 uM after 48 hrs by SRB assay relative to control. Format: functional. To be noted: NCI-H460, 48 h, read-out: Activity.
Data set [7] in a line: Cytotoxicity against human HCC827 cells assessed as decrease in cell viability after 72 hrs by MTT assay. Format: functional, cell-based. The conditions noted are these: HCC827, 72 h. Summed up:
as §1

Data set [8] can be described thus: Cytotoxicity against human A549 cells assessed as cell growth at 10 uM after 48 hrs by SRB assay relative to control. The class given is functional. The conditions noted are these: A549, 48 h, read-out: Activity.
Data set [9] is described as follows: Cytotoxicity against human NCI-H1975 cells assessed as decrease in cell viability after 72 hrs by MTT assay. The class given is functional, cell-based. The conditions noted are these: NCI-H1975, 72 h. Summed up:
as §1

A short description of data set [10]: Cytotoxicity against human HOP62 cells assessed as cell growth at 10 uM after 48 hrs by SRB assay relative to control. To be noted: HOP-62, 48 h, read-out: Activity. The class given is functional.
Data set [11] in a line: Cytotoxicity against human NCI-H23 cells assessed as cell growth at 10 uM after 48 hrs by SRB assay relative to control. The class given is functional. The conditions noted are these: NCI-H23, 48 h, read-out: Activity.
Data set [12] can be described thus: Cytotoxicity against human HOP92 cells assessed as cell growth at 10 uM after 48 hrs by SRB assay relative to control. Format: functional. The conditions noted are these: HOP-92, 48 h, read-out: Activity.
Data set [13] is described as follows: Cytotoxicity against human EKVX cells assessed as cell growth at 10 uM after 48 hrs by SRB assay relative to control. Format: functional. To be noted: read-out: Activity.
Data set [14] is described as follows: Aqueous solubility of the compound. Format: physicochemical.
Data set [15] is described as follows: Growth inhibition of human NCI-H522 cells after 48 hrs by SRB assay. Format: functional. The conditions noted are these: NCI-H522, 48 h.
The nature of data set [16]: Growth inhibition of human NCI-H322M cells after 48 hrs by SRB assay. Format: functional.
The nature of data set [17]: Growth inhibition of human NCI-H460 cells after 48 hrs by SRB assay. Format: functional. To be noted: NCI-H460, 48 h.
Data set [18] in a line: Growth inhibition of human EKVX cells after 48 hrs by SRB assay. Format: functional.
A short description of data set [19]: Growth inhibition of human A549 cells after 48 hrs by SRB assay. Format: functional. To be noted: A549, 48 h.
Data set [20] is described as follows: Growth inhibition of human HOP92 cells after 48 hrs by SRB assay. The class given is functional. To be noted: HOP-92, 48 h.
Data set [21] is described as follows: Growth inhibition of human NCI-H226 cells after 48 hrs by SRB assay. The class given is functional. To be noted: NCI-H226, 48 h.
Data set [22] can be described thus: Growth inhibition of human HOP62 cells after 48 hrs by SRB assay. To be noted: HOP-62, 48 h. The class given is functional.
A short description of data set [23]: Growth inhibition of human NCI-H23 cells after 48 hrs by SRB assay. Format: functional. The conditions noted are these: NCI-H23, 48 h.

From ChEMBL document CHEMBL3868630, “Synthesis, anti-proliferative activity, SAR study, and preliminary in vivo toxicity study of substituted N,N'-bis(arylmethyl)benzimidazolium salts against a panel of non-small cell lung cancer cell lines” (Bioorg Med Chem, 2017) come the findings set out here.

Each structure is given as a SMILES string.

What is called IC50 is the concentration that gives 50% inhibition. Broadly, the solubility is the dissolved amount per volume that the medium holds. Low readings indicate a poorly soluble substance, high ones a readily soluble substance. For the compound `S=c1n(Cc2ccc3ccccc3c2)c2ccccc2n1Cc1ccc2ccccc2c1`, the growth at 10 µM amounted to 92.6% in [1]; 73.5% in data set [2]; 88.2% in [3]; 69.8% in data set [6]; 87.6% in [8]; 81.9% in data set [10]. For the same compound, the growth at 10 µM in data set [11] is 93.1%; in data set [12] it was 83.4%; in data set [13] it was 93.1%. The half-inhibitory concentration (IC50) in [4], in data set [5], in [7] and in data set [9] was over 30000 nM throughout. Also, the solubility in data set [14] was under 500 µg/mL.

As usually defined, the GI50 is the concentration at which growth is held to half of that of the control. High values mean lower sensitivity of the cells, low ones greater sensitivity of the cells. As a reminder, the TGI is the concentration at which net growth stops. With `CCCCc1n(Cc2ccc3ccccc3c2)c2ccccc2[n+]1Cc1ccc2ccccc2c1.[Br-]`, the growth at 10 µM in data set [1] was -82.2%; in data set [2], -72.7%; in [3] it was -77.2%; in data set [6], -81.1%; in data set [8], -72.3%; in [10] it was -76.8%. The growth at 10 µM in [11] was -83.9%; in data set [12] it was -70.7%; in data set [13], -84.6%. The GI50 in data set [15] turned out to be 289 nM; in [16], 1220 nM; in [17], 436 nM; in data set [18] it was 1170 nM; in [19] it was 1040 nM; in [20], 298 nM. Besides, the figures for the GI50 in data set [21], in [22] and in [23] were 1080 nM, 1050 nM and 371 nM, respectively. For the same compound, the concentration for total growth inhibition (TGI) turned out to be 1350 nM in [15]; 2570 nM in data set [16]; 2420 nM in data set [19]; 1350 nM in data set [20]; 2550 nM in [22]; 1700 nM in data set [23]. In addition, the 50% inhibitory concentration (IC50) is 2000 nM in data set [4], 2000 nM in [5], 2000 nM in data set [7] and under 1000 nM in [9]. Besides, the solubility in [14] was under 500 µg/mL.

Regarding `Cc1n(Cc2ccc3ccccc3n2)c2ccccc2[n+]1Cc1ccc2ccccc2n1.[Cl-]`, the growth at 10 µM in data set [1] amounted to 94.9%; in data set [2] it was 89.6%; in [3], 56.6%; in data set [6] it was 95.8%; in [8], 87.9%; in [10] it was 82.7%. Also, the growth at 10 µM in data set [11] turned out to be 75.8%; in data set [12], 52%; in [13], 102%. In addition, the IC50 in data set [4] worked out at 9000 nM; in [5], 3000 nM; in [7] it was 7000 nM; in data set [9], 2000 nM. Moreover, the solubility in data set [14] was found to be 1100 µg/mL.

With `COCCOCCOCc1n(Cc2ccc3ccccc3c2)c2ccccc2[n+]1Cc1ccc2ccccc2c1.[Br-]`, the growth at 10 µM is 40.5% in data set [1]; 17.2% in data set [2]; -16.6% in [3]; 10.3% in data set [6]; 33.1% in data set [8]; 17.1% in data set [10]. For the same compound, the growth at 10 µM in data set [11] is 5.56%; in [12], -32.1%; in data set [13] it was 47.4%. For the same compound, the IC50 in data set [4] came out at 5000 nM; in data set [5], 3000 nM; in data set [7], 5000 nM; in [9], 3000 nM. Also, the concentration in solution in data set [14] (solubility) was 700 µg/mL.

Take `O=c1n(Cc2ccc3ccccc3c2)c2ccccc2n1Cc1ccc2ccccc2c1`: the growth at 10 µM in data set [1] worked out at 81.6%; in [2], 83.9%; in data set [3], 73.4%; in data set [6] it was 74.6%; in [8] it was 85.2%; in [10], 62.8%. The growth at 10 µM is 77.7% in [11], 79.9% in data set [12] and 79.5% in [13]. Further, the IC50 in [4] was over 30000 nM; in data set [5], over 30000 nM; in [7], over 30000 nM; in data set [9] it was 19000 nM. Besides, the solubility in [14] is under 500 µg/mL.

Regarding `COCCOCCOCc1n(Cc2ccc3ccccc3n2)c2ccccc2[n+]1Cc1ccc2ccccc2n1.[Cl-]`, the growth at 10 µM is 47.4% in data set [1]; 37.9% in data set [2]; -1.7% in data set [3]; 16.5% in data set [6]; 39.4% in [8]; 20.8% in data set [10]. Also, the growth at 10 µM in [11] was 12.8%; in data set [12], -22.1%; in data set [13], 71.6%. The IC50 in [4] was 9000 nM; in data set [5], 4000 nM; in data set [7], 4000 nM; in data set [9] it was under 1000 nM. In data set [14], this compound yielded a solubility of 42200 µg/mL.

Broadly, the LC50 is the concentration that kills 50% of the test population. For `[Br-].c1ccc2cc(Cn3c[n+](Cc4ccc5ccccc5c4)c4ccccc43)ccc2c1`, the growth at 10 µM in data set [1] was 34.6%; in data set [2], 19.6%; in data set [3] it was -28.8%; in [6], -34.2%; in data set [8], 30.9%; in [10] it was 3.98%. Further, the growth at 10 µM is -0.74% in data set [11], -27.6% in data set [12] and 13.9% in data set [13]. For the same compound, the 50% growth inhibitory concentration (GI50) was found to be 1250 nM in data set [15]; 1490 nM in [16]; 1350 nM in [17]; 1470 nM in data set [18]; 1870 nM in data set [19]; 192 nM in data set [20]. The GI50 stood at 1460 nM in data set [21], 1540 nM in data set [22] and 1050 nM in data set [23]. For the same compound, the TGI came to 2820 nM in [15]; 2890 nM in [16]; 2910 nM in data set [17]; 2950 nM in [18]; 3880 nM in data set [19]; 1570 nM in data set [20]. Besides, the concentration for total growth inhibition (TGI) is 3250 nM in data set [21], 2980 nM in data set [22] and 2510 nM in data set [23]. Moreover, the half-maximal inhibitory concentration (IC50) in data set [4] was 5000 nM; in data set [5], 3000 nM; in data set [7], 3000 nM; in [9], 3000 nM. Further, the results for the LC50 in data set [19] and in data set [20] were 8010 nM and 4930 nM, respectively. In [14], this compound came in with a solubility of under 500 µg/mL.

For `CCCc1n(Cc2ccc3ccccc3c2)c2ccccc2[n+]1Cc1ccc2ccccc2c1.[Br-]`, the growth at 10 µM in [1] is 4.72%; in data set [2] it was -4.44%; in data set [3], -60.1%; in data set [6], -76.1%; in data set [8] it was -19.4%; in data set [10], -55.4%. For the same compound, the growth at 10 µM in [11] was -12.9%; in [12], -48.1%; in [13] it was -4.84%. The concentration for 50% growth inhibition (GI50) in data set [15] was 300 nM; in [16], 1040 nM; in [17], 337 nM; in data set [18] it was 653 nM; in data set [19], 619 nM; in data set [20], 192 nM. In addition, the values for the GI50 in data set [21], in data set [22] and in data set [23] were 373 nM, 537 nM and 354 nM, respectively. The TGI in [15] turned out to be 1050 nM; in data set [16] it was 2310 nM; in data set [17], 1360 nM; in data set [18], 2330 nM; in [19], 2040 nM; in data set [20], 911 nM. Also, the concentration for total growth inhibition (TGI) in data set [21] turned out to be 1800 nM; in data set [22] it was 2030 nM; in data set [23], 1600 nM. In addition, the half-maximal inhibitory concentration (IC50) in data set [4] is 2000 nM; in data set [5] it was 2000 nM; in [7], under 1000 nM; in [9] it was under 1000 nM. Besides, the LC50 in data set [19] was determined as 5090 nM. This compound also came in with a solubility in [14] of under 500 µg/mL.
